Experimental findings from ChEMBL document CHEMBL1142934, “Molecular modeling of the human P2Y2 receptor and design of a selective agonist, 2'-amino-2'-deoxy-2-thiouridine 5'-triphosphate” (J Med Chem, 2007) are described below.

For orientation: EC50 means the concentration giving half of the maximal effect. Usually Kb stands for the affinity of an antagonist, worked out from how it opposes an agonist.

Type in all cases: functional, cell-based
One experiment addresses P2Y purinoceptor 2 (Homo sapiens, UniProt P41231). As to the kind of experiment: Agonist activity at human recombinant P2Y2 receptor expressed in 1321N1 cells assessed as stimulation of phospholipase C. Put shortly: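 Human P2Y2, P2Y4 or P2Y6 receptors stably expressed in 1321N1 astrocytoma cells. PLC activation was measured across a concentration range of each nucleotide. Tritiated inositol phosphates formed from a radiolabeled myo-inositol precursor were quantified by a standard ion exchange method. Values are mean ± standard error, N = 3.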

In experiment [1] the target is T1, P2Y purinoceptor 6 (Homo sapiens, UniProt Q15077). The experiment in a line: Agonist activity at human recombinant P2Y6 receptor expressed in 1321N1 cells assessed as stimulation of phospholipase C. The method, boiled down:
(§1)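 Human P2Y2, P2Y4 or P2Y6 receptors stably expressed in 1321N1 astrocytoma cells. PLC activation was measured across a concentration range of each nucleotide. Tritiated inositol phosphates formed from a radiolabeled myo-inositol precursor were quantified by a standard ion exchange method. EC50 was the concentration giving 50% of the maximal effect, fitted with a four-parameter logistic equation. Values are mean ± standard error, N = 3.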

Experiment [2] addresses T2, P2Y purinoceptor 4 (Homo sapiens, UniProt P51582). As to the kind of experiment: Agonist activity at human recombinant P2Y4 receptor expressed in 1321N1 cells assessed as stimulation of phospholipase C. Put shortly:
as §1

In experiment [3] the target is T1, P2Y purinoceptor 6. As to the kind of experiment: Agonist activity at human recombinant P2Y6 receptor expressed in 1321N1 cells assessed as intracellular calcium mobilization. A general note: Calcium assays in cells follow changes in intracellular calcium, usually with a dye or a luminescent sensor.
The target of experiment [4] is T2, P2Y purinoceptor 4. The experiment in a line: Antagonistic activity at human recombinant P2Y4 receptor expressed in 1321N1 cells. The note with it: filed as antagonist.

T1 sequence (Q15077 whole entry): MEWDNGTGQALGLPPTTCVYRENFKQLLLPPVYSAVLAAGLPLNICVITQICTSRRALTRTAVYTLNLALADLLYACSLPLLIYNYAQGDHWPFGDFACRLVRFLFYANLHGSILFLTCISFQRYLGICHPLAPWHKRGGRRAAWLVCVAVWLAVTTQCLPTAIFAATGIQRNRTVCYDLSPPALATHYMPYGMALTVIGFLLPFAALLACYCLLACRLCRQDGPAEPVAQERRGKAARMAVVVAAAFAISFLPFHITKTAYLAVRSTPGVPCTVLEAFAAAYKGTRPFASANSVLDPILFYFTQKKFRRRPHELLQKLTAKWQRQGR
Chain of P2Y purinoceptor 2 (P41231 whole entry): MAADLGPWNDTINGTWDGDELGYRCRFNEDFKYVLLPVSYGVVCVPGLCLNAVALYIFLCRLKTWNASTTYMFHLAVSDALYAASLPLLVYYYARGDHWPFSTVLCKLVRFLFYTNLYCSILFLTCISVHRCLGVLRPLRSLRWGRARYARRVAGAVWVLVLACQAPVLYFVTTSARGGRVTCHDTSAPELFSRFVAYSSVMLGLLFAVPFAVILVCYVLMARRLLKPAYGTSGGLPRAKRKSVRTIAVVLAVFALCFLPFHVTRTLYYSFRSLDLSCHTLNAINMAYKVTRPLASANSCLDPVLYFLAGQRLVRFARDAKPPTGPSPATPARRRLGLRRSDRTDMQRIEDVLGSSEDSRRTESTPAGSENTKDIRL
T2 sequence (P51582 whole entry): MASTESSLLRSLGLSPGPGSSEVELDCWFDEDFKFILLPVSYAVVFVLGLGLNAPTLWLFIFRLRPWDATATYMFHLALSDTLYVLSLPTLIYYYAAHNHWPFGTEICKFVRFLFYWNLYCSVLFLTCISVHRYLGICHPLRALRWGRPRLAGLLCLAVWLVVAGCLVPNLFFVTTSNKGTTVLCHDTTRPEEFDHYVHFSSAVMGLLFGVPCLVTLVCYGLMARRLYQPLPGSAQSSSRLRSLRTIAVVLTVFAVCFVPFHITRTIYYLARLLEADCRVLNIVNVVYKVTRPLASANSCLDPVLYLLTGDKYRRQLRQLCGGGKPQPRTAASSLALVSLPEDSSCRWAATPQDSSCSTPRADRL

Take `O=c1ccn([C@@H]2O[C@H](COP(=O)(O)OP(=O)(O)OP(=O)(O)OP(=O)(O)OC[C@H]3OC(O)[C@H](O)[C@@H]3O)[C@@H](O)[C@H]2O)c(=O)[nH]1` (some centres not stated): the concentration for a half-maximal effect (EC50) on P2Y purinoceptor 2 is 1880 nM (agonist).

In the case of `Cc1cn([C@@H]2O[C@H](COP(=O)(O)OP(=O)(O)OP(=O)(O)O)[C@@H](O)[C@H]2O)c(=O)[nH]c1=O` [THYMIDINE_TRIPHOSPHATE], the EC50 on P2Y purinoceptor 6 [1] was 140 nM (agonist); on P2Y purinoceptor 2, 480 nM (agonist); at P2Y purinoceptor 4 [2], 3.9 µM (agonist).

In the case of `CO[C@@H]1[C@H](O)[C@@H](COP(=O)(O)OP(=O)(O)OP(=O)(O)O)O[C@H]1n1ccc(=O)[nH]c1=O`, the EC50 at P2Y purinoceptor 2 was 14300 nM (agonist).

For `O=c1[nH]c(=O)n([C@@H]2O[C@H](COP(=O)(O)OP(=O)(O)OP(=O)(O)O)[C@@H](O)[C@H]2O)cc1Br`, the EC50 at P2Y purinoceptor 2 is on record as 750 nM (agonist).

In the case of `N[C@@H]1[C@H](O)[C@@H](COP(=O)(O)OP(=O)(O)OP(=O)(O)O)O[C@H]1n1ccc(=O)[nH]c1=O`, the figures for the EC50 at P2Y purinoceptor 6 [1], at P2Y purinoceptor 2 and on P2Y purinoceptor 4 [2] were above 100000 nM, 62 nM (agonist) and 1.2 µM (agonist), respectively.

As to `O=c1ccn([C@@H]2O[C@H](COP(=O)(O)OP(=O)(O)OP(=O)(O)OP(=O)(O)OC[C@H]3O[C@@H](n4ccc(=O)[nH]c4=O)[C@H](O)[C@@H]3O)[C@@H](O)[C@H]2O)c(=O)[nH]1` [DIQUAFOSOL], the EC50 on P2Y purinoceptor 6 [3] is reported as 20 µM (agonist).

As for `O=c1ccn([C@@H]2O[C@H](COP(=O)(O)OP(=O)(O)OP(=O)(O)S)[C@@H](O)[C@H]2O)c(=O)[nH]1` (some centres not stated), the EC50 on P2Y purinoceptor 2 is listed as 240 nM (agonist).

In the case of `N[C@@H]1[C@H](O)[C@@H](COP(=O)(O)OP(=O)(O)OP(=O)(O)O)O[C@H]1n1ccc(=O)[nH]c1=S`, the EC50 at P2Y purinoceptor 6 [1] is above 10000 nM; at P2Y purinoceptor 2, 8 nM (agonist); on P2Y purinoceptor 4 [2], 2.4 µM (agonist).

With `Nc1ncnc2c1ncn2[C@@H]1O[C@H](COP(=O)(O)OP(=O)(O)OP(=O)(O)O)[C@@H](O)[C@H]1O`, on P2Y purinoceptor 4 [4], the Activity entry is “Antagonist” and the Kb was 708 nM.

With `O=c1ccn([C@H]2C[C@H](O)[C@@H](COP(=O)(O)OP(=O)(O)OP(=O)(O)O)O2)c(=O)[nH]1`, the EC50 on P2Y purinoceptor 2 is 1080 nM (agonist).

`Nc1cn([C@@H]2O[C@H](COP(=O)(O)OP(=O)(O)OP(=O)(O)O)[C@@H](O)[C@H]2O)c(=O)[nH]c1=O`: the EC50 at P2Y purinoceptor 6 [1] was 333 nM (agonist); on P2Y purinoceptor 2, 5600 nM (agonist).

For `O=C(N[C@@H]1[C@H](O)[C@@H](COP(=O)(O)OP(=O)(O)OP(=O)(O)O)O[C@H]1n1ccc(=O)[nH]c1=S)C(F)(F)F`, the EC50 is 470 nM (agonist) at P2Y purinoceptor 2 and 8.3 µM (agonist) on P2Y purinoceptor 4 [2].

As for `O=c1ccn([C@@H]2O[C@H](COP(=O)(O)OP(=O)(O)OP(=O)(O)O)[C@@H](O)[C@H]2O)c(=O)[nH]1` [URIDINE TRIPHOSPHATE], the EC50 on P2Y purinoceptor 2 was 49 nM (agonist); on P2Y purinoceptor 6 [3], > 10 µM (agonist); at P2Y purinoceptor 4 [2], 0.073 µM (agonist).

As to `O=c1[nH]c(=O)n([C@@H]2O[C@H](COP(=O)(O)OP(=O)(O)OP(=O)(O)O)[C@@H](O)[C@H]2O)cc1I`, at P2Y purinoceptor 2, the EC50 was 830 nM (agonist).

With `CC(=O)N[C@@H]1[C@H](O)[C@@H](COP(=O)(O)OP(=O)(O)OP(=O)(O)O)O[C@H]1n1ccc(=O)[nH]c1=S`, on P2Y purinoceptor 2, the EC50 is 6500 nM (agonist).

For `[N-]=[N+]=Nc1cn([C@@H]2O[C@H](COP(=O)(O)OP(=O)(O)OP(=O)(O)O)[C@@H](O)[C@H]2O)c(=O)[nH]c1=O`, the results for the concentration giving a half-maximal response (EC50) at P2Y purinoceptor 6 [1] and at P2Y purinoceptor 2 were 467 nM (agonist) and 1800 nM (agonist), respectively.

Consider `Nc1ccn([C@H]2C[C@H](O)[C@@H](COP(=O)(O)OP(=O)(O)OP(=O)(O)OP(=O)(O)OC[C@H]3O[C@@H](n4ccc(=O)[nH]c4=O)[C@H](O)[C@@H]3O)O2)c(=O)n1` [DENUFOSOL], for which the EC50 on P2Y purinoceptor 2 is on record as 270 nM (agonist).

For the molecule `O=c1ccn([C@@H]2O[C@H](COP(=O)(O)OP(=O)(O)OP(=O)(O)O)[C@@H](O)[C@H]2O)c(=S)[nH]1`, the values for the EC50 on P2Y purinoceptor 6 [1], at P2Y purinoceptor 2 and on P2Y purinoceptor 4 [2] were 1500 nM (agonist), 35 nM (agonist) and 0.35 µM (agonist), respectively.
